Our source for the IC50 values is ChEMBL document CHEMBL4251626, “4β-amidotriazole linked podophyllotoxin congeners: DNA topoisomerase-IIα inhibition and potential anticancer agents for prostate cancer” (Eur J Med Chem, 2018).

The test system of the first experiment is HT-29. As to the kind of experiment: Antiproliferative activity against human HT-29 cells after 48 hrs by MTT assay. Format: functional, cell-based. As to conditions: HT-29, 48 h. The essentials: (§1)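 Cells in DMEM/10% FBS pre-incubated 24 h at 37 °C, then compound-treated 48 h (10 mM DMSO stock diluted in medium). MTT (10 µL of 5 mg/mL) added for 4 h; formazan dissolved in DMSO, absorbance read at 570 nm. IC50 = 50% inhibitory concentration, mean of three individual experiments.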
On the technique in general: Formazan colour is commonly taken as a measure of viable cells.
For `COc1cc([C@@H]2c3cc4c(cc3C(NC(=O)c3cn(Cc5cccc(Oc6ccccc6)c5)nn3)[C@H]3COC(=O)[C@H]23)OCO4)cc(OC)c1OC` (single isomer, unassigned), the concentration for half-maximal inhibition (IC50) worked out at 40.5 µM. This lies in the double-digit micromolar range.

Another experiment has as its system A549. As to the kind of experiment: Antiproliferative activity against human A549 cells after 48 hrs by MTT assay. Format: functional, cell-based. The following applies: A549, 48 h. In a few lines: as §1
Regarding `COc1cc([C@@H]2c3cc4c(cc3C(NC(=O)c3cn(Cc5cccc(Oc6ccccc6)c5)nn3)[C@H]3COC(=O)[C@H]23)OCO4)cc(OC)c1OC` (single isomer, unassigned), the IC50 was determined as 8.65 µM.

The subject of another experiment is DU-145. As to the kind of experiment: Antiproliferative activity against human DU145 cells after 48 hrs by MTT assay. Format: functional, cell-based. As to conditions: DU-145, 48 h. In a few lines:
as §1
The compound `COc1cc([C@@H]2c3cc4c(cc3C(NC(=O)c3cn(Cc5cccc(Oc6ccccc6)c5)nn3)[C@H]3COC(=O)[C@H]23)OCO4)cc(OC)c1OC` (single isomer, unassigned) returned an IC50 of 5.68 µM.

The test system of the next experiment is MCF7. Kind of experiment: Antiproliferative activity against human MCF7 cells after 48 hrs by MTT assay. Format: functional, cell-based. As to conditions: MCF7, 48 h. In a few lines: as §1
Compound `COc1cc([C@@H]2c3cc4c(cc3C(NC(=O)c3cn(Cc5cccc(Oc6ccccc6)c5)nn3)[C@H]3COC(=O)[C@H]23)OCO4)cc(OC)c1OC` (single isomer, unassigned) registered an IC50 of 4.4 µM. This lies in the single-digit micromolar range.

A further experiment deals with HepG2. As to the kind of experiment: Antiproliferative activity against human HepG2 cells after 48 hrs by MTT assay. As to conditions: HepG2, 48 h. It counts as functional, cell-based. In a few lines:
as §1
In turn, `COc1cc([C@@H]2c3cc4c(cc3C(NC(=O)c3cn(Cc5cccc(Oc6ccccc6)c5)nn3)[C@H]3COC(=O)[C@H]23)OCO4)cc(OC)c1OC` (single isomer, unassigned) gave a concentration for half-maximal inhibition (IC50) of 6.6 µM.

For a further experiment, the system named is NIH3T3. As to the kind of experiment: Antiproliferative activity against mouse NIH/3T3 cells after 48 hrs by MTT assay. It counts as cell-based. As to conditions: NIH3T3, 48 h. In a few lines: as §1
The compound `COc1cc([C@@H]2c3cc4c(cc3C(NC(=O)c3cn(Cc5cccc(Oc6ccccc6)c5)nn3)[C@H]3COC(=O)[C@H]23)OCO4)cc(OC)c1OC` (single isomer, unassigned) had an IC50 of 88.4 µM.

Another experiment concerns HeLa. As to the kind of experiment: Antiproliferative activity against human HeLa cells after 48 hrs by MTT assay. Format: functional, cell-based.
Conditions: not given
The essentials: as §1
For `COc1cc([C@@H]2c3cc4c(cc3C(NC(=O)c3cn(Cc5cccc(Oc6ccccc6)c5)nn3)[C@H]3COC(=O)[C@H]23)OCO4)cc(OC)c1OC` (single isomer, unassigned), the IC50 turned out to be 22.7 µM.

The term IC50 denotes the concentration at which inhibition is half-maximal. A lower IC50 goes with higher potency.
